Columns and labels:
[1] = system: Mus musculus; experiment: Anticonvulsant activity in ip dosed DBA/2 mouse assessed as inhibition of auditory stimulation-induced clonic seizures administered 30 mins before auditory stimulation; assay type: functional; settings: DBA/2, ip
In short: (§1)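 DBA/2 mice (8–12 g, 22–25 days old), either sex, groups of 10. Given ip in 50% DMSO/50% saline at 0.1 mL/10 g, 30 min before testing. After 60 s habituation under a dome, sound (12–16 kHz, 109 dB) applied for 60 s or until tonic extension. Latency and incidence of each seizure phase scored.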

[2] = molecular target: Glutamate receptor ionotropic, NMDA 2B (Rattus norvegicus, UniProt Q00960); experiment: Displacement of [3H]ifenprodil from NMDA NR2B receptor in Wistar rat cerebral cortex membrane; assay type: tissue-based
[3] = system: Mus musculus; experiment: Anticonvulsant activity in ip dosed DBA/2 mouse assessed as inhibition of auditory stimulation-induced tonic seizures administered 30 mins before auditory stimulation; assay type: functional; settings: DBA/2, ip; in short: as §1
[4] = molecular target: Glutamate receptor ionotropic, NMDA 2B (Rattus norvegicus) (UniProt Q00960); experiment: Displacement of [3H]ifenprodil from NMDA NR2B receptor in Wistar rat cerebral cortex membrane at 10 uM; assay type: tissue-based
[5] = molecular target: Glutamate receptor ionotropic, NMDA 2B (Rattus norvegicus) (UniProt Q00960); experiment: Antagonist activity at NMDA NR2B receptor in Wistar rat CA1 pyramidal neurons assessed as reduction of NMDA-induced inward currents at 100 uM at holding potential of -60 mV by patch-clamp technique; assay type: functional, cell-based; design: scale not given: the % may be the effect or the level left; settings: Pyramidal neuron
In short: (§2)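 Rat hippocampal slices; whole-cell currents recorded from single CA1 pyramidal neurons held at -60 mV. Inward current evoked by NMDA (50 µM, 5 s) plus glycine (0.5 µM). Compound bath-perfused at 1, 10 or 100 µM for 5 min. Amplitude taken as peak minus baseline, from at least three consecutive responses in control and in compound. Sets compared by unpaired t-test; percent reduction reported as mean ± SEM.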

[6] = molecular target: Glutamate receptor ionotropic, NMDA 2B (Rattus norvegicus) (UniProt Q00960); experiment: Antagonist activity at NMDA NR2B receptor in Wistar rat CA1 pyramidal neurons assessed as inhibition of NMDA-induced inward currents at holding potential of -60 mV by patch-clamp technique; assay type: functional, cell-based; settings: Pyramidal neuron; in short: as §2
[7] = molecular target: Glutamate receptor ionotropic, NMDA 2B (Rattus norvegicus) (UniProt Q00960); experiment: Antagonist activity at NMDA NR2B receptor in Wistar rat CA1 pyramidal neurons assessed as reduction of NMDA-induced inward currents at 1 uM at holding potential of -60 mV by patch-clamp technique; assay type: functional, cell-based; design: scale not given: the % may be the effect or the level left; settings: Pyramidal neuron; in short: as §2
[8] = molecular target: Glutamate receptor ionotropic, NMDA 2B (Rattus norvegicus) (UniProt Q00960); experiment: Antagonist activity at NMDA NR2B receptor in Wistar rat CA1 pyramidal neurons assessed as reduction of NMDA-induced inward currents at 10 uM at holding potential of -60 mV by patch-clamp technique; assay type: functional, cell-based; design: scale not given: the % may be the effect or the level left; settings: Pyramidal neuron; in short: as §2

Glutamate receptor ionotropic, NMDA 2B, sequence (Q00960 whole entry): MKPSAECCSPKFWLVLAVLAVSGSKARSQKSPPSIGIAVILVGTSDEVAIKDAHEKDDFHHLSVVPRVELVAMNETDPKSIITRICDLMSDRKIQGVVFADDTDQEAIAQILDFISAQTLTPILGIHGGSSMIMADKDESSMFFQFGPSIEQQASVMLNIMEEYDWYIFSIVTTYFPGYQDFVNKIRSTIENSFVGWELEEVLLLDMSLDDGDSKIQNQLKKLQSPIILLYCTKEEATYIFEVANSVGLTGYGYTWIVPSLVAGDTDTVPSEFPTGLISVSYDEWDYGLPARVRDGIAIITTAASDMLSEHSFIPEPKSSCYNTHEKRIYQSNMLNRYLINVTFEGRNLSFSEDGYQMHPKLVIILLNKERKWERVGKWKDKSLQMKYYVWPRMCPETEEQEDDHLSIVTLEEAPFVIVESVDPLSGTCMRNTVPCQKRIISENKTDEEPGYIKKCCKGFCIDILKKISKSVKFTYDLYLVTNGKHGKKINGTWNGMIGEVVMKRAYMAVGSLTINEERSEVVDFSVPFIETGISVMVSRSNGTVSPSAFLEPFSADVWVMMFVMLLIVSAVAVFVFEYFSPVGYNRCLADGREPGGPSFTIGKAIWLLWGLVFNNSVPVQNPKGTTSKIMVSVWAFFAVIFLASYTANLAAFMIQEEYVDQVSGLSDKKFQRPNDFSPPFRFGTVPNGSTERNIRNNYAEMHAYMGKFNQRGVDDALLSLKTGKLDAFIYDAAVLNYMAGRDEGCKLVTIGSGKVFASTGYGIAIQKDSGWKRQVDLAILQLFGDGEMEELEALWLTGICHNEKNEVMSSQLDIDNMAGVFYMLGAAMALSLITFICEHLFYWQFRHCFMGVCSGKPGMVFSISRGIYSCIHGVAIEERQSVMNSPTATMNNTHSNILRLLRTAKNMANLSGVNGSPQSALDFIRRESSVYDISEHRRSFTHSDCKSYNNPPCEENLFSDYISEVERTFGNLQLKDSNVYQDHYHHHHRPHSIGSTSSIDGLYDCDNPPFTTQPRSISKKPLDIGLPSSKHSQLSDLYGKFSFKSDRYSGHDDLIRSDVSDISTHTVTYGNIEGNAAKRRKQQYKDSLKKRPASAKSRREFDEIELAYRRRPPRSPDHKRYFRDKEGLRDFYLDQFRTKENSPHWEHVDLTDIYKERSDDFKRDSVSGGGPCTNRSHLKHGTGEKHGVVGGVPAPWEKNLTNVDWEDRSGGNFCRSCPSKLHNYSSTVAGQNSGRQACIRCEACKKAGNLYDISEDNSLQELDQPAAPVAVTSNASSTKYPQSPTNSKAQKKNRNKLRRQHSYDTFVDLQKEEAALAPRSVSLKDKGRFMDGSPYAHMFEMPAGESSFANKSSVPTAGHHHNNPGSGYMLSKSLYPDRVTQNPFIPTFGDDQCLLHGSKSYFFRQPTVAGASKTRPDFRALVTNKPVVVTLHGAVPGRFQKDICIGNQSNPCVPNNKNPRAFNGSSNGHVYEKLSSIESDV
Glutamate receptor ionotropic, NMDA 2B (Rattus norvegicus), sequence (Q00960 27-1482 limits assumed): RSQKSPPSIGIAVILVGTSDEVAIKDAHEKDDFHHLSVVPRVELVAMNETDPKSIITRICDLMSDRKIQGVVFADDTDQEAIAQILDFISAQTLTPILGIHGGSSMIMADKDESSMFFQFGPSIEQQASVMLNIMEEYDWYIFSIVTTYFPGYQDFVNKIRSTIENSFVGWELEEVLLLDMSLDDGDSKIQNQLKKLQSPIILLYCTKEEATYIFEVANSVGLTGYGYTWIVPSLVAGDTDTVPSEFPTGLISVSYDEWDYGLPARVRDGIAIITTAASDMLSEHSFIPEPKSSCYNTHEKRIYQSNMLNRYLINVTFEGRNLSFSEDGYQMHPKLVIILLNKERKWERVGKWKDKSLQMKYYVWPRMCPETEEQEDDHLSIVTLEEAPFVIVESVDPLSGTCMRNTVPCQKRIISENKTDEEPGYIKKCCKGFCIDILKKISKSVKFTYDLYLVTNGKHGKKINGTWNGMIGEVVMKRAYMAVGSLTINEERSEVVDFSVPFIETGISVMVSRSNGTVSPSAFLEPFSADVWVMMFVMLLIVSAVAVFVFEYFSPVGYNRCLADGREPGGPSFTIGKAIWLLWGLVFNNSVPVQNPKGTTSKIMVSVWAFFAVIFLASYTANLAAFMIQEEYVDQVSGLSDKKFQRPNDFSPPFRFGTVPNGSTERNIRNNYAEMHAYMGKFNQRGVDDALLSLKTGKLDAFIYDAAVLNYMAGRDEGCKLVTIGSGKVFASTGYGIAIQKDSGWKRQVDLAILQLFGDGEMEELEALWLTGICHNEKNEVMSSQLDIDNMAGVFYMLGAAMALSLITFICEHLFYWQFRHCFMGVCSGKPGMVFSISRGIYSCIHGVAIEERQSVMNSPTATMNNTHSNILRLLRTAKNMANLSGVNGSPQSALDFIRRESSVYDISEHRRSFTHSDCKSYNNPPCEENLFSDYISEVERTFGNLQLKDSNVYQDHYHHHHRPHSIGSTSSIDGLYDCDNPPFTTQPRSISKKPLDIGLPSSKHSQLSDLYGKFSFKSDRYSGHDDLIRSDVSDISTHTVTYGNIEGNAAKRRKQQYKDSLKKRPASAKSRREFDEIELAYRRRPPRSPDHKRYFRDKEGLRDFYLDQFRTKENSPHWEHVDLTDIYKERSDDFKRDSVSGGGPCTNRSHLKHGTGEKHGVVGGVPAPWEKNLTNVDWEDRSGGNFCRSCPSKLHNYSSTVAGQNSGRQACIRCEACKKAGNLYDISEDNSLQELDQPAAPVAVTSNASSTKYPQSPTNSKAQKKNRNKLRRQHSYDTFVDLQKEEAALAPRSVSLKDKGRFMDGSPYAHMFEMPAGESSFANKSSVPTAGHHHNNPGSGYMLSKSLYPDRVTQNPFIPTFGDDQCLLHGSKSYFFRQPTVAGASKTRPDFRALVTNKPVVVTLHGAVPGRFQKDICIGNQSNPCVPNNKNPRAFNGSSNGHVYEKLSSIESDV

Compound	ED50 [1] [µmol/kg]	ED50 [3] [µmol/kg]	further results
O=C(C(=O)N1CCC(Cc2ccccc2)CC1)c1c[nH]c2ccc(O)cc12	> 100	> 100	IC50 [2]: 2.66 µM; Activity [4]: 77%
O=C(Cc1c[nH]c2ccc(Br)cc12)N1CCC(Cc2ccccc2)CC1	27.3	5.42	
O=C(C(=O)N1CCC(Cc2ccccc2)CC1)c1c[nH]c2ccc(Br)cc12	> 100	47.9	
O=C(CN1CCC(Cc2ccccc2)CC1)c1c[nH]c2ccccc12	22.4	8.71	IC50 [2]: 0.769 µM; Activity [4]: 89%
COc1ccc2[nH]cc(C(=O)CN3CCC(Cc4ccccc4)CC3)c2c1	59.9	36.5	
COc1ccc2[nH]cc(C(=O)C(=O)N3CCC(Cc4ccccc4)CC3)c2c1	> 100	78.8	
O=C(CN1CCN(Cc2ccccc2)CC1)c1c[nH]c2ccccc12	> 100	> 100	
C[C@@H](CN1CCC(Cc2ccccc2)CC1)[C@@H](O)c1ccc(O)cc1	40	10.6	
O=C(CN1CCC(Cc2ccccc2)CC1)c1c[nH]c2ncccc12	88.5	32.5	
O=C(Cc1c[nH]c2ccccc12)N1CCC(Cc2ccccc2)CC1	70.3	39.2	
O=C(Cc1c[nH]c2ccc(O)cc12)N1CCC(Cc2ccccc2)CC1	45.6	13.9	
O=C(CCc1c[nH]c2ccccc12)N1CCC(Cc2ccccc2)CC1	> 100	57.6	
COc1ccc2[nH]cc(CC(=O)N3CCC(Cc4ccccc4)CC3)c2c1	89	34.4	
O=C(CN1CCC(Cc2ccccc2)CC1)c1c[nH]c2ccc(O)cc12	11.5	6.48	Activity [5]: 75%; IC50 [2]: 0.025 µM; Ki [2]: 0.023 µM; Activity [6]: Dose-dependent effect; Activity [7]: 23%; Activity [8]: 52%; Activity [4]: 92%
O=C(CN1CCC(Cc2ccccc2)CC1)c1c[nH]c2ccc(Br)cc12	84.9	49.7	
O=C(C(=O)N1CCC(Cc2ccccc2)CC1)c1c[nH]c2ccccc12	22.4	0.95	Activity [4]: 36%

From ChEMBL document CHEMBL1152695, “Development of 3-substituted-1H-indole derivatives as NR2B/NMDA receptor antagonists” (Bioorg Med Chem, 2009)
